Assay [1] has as its system cytokine (TNF-α) production in human leukemia cell line (THP-1). The experiment in a line: Cytokine. In kind it is cell-based. The conditions noted are these: THP-1 cells, LPS 50 ng/mL, 240 min; for inhibition of cytokine (TNF-α) production: test concentration not given. An outline of the steps:
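THP-1 cells grown in RPMI-1640 with 50 µM mercaptoethanol, 1 mM sodium pyruvate, 10% FBS, 5.5 mM glucose, 2 mM L-glutamine and 10 mM HEPES, then plated at 70% confluency. Cells differentiated to macrophage-like cells with PMA 20 ng/mL for 24 h (37 °C, 5% CO2). E. coli LPS B added with test compound for 240 min. Supernatant TNF-α measured by human DuoSet ELISA.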

Assay [2] concerns T-cell proliferation. The assay is described as follows: T-cells proliferation assay. The class given is cell-based, human. The settings on record: for IC50: Homo sapiens, T-cell, 48 h, read-out: IC50 against T-cell proliferation. An outline of the steps: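 PBMCs came from heparinized healthy human blood. Blood was diluted 1:1 with RPMI-1640, layered on LSM and spun at 400 g for 20 min at 25 °C. The buffy layer was washed at 4 °C and resuspended in RPMI with 5% FBS. Cells were activated with PHA-L, given test compound at several concentrations in triplicate, and incubated 2 days at 37 °C, 5% CO2. Alamar Blue (one-tenth volume) was added for 4 h; absorbance read at 570 and 600 nm.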

The mark [3] stands for this setting: human T-lymphocytes, phytohemagglutinin-L 7.5 μg/mL, 2 days.

Values after ≈ are worked out from the molar mass of the structure shown.

For the molecule “17β-Hydroxy-1-methyl-3-oxo-5α-androst-1-en [Compound 8]”, the “inhibition of cytokine (TNF-α) production” value (“inhibition of cytokine” for short) in assay [1] came to 69.7 ± 1.4%. The “IC50 against T-cell proliferation” value in assay [2] (setting [3]) was determined as 21.1 ± 0.04 µg/mL.
With `CC(=O)O[C@H]1CC[C@H]2[C@@H]3CC[C@H]4CC(=O)C=C(C)[C@]4(C)[C@H]3CC[C@]12C` [Compound 1, Metenolone acetate, reference compound], the “inhibition of cytokine” value in assay [1] is given as 62.5 ± 4.4%. Also, the “activity against T-cell proliferation (in words)” value in assay [2] (setting [3]) is “inactive”.
On to `CC(=O)OC1CC[C@H]2[C@@H]3C[C@H](O)[C@H]4CC(=O)C=C(C)[C@]4(C)[C@H]3CC[C@]12C` (stereo partly drawn) [Compound 2, 6α-Hydroxy-1-methyl-3-oxo-5α-androst-1-en-17-yl acetate], for which the “inhibition of cytokine” value in assay [1] amounted to 73.4 ± 0.6%. In addition, the IC50 in assay [2] was determined as 68.9 ± 0.02 µg/mL.
Take `CC(=O)OC1CC[C@H]2[C@@H]3[C@@H](O)C[C@H]4CC(=O)C=C(C)[C@]4(C)[C@H]3CC[C@]12C` (stereo partly drawn) [Compound 4, 7β-Hydroxy-1-methyl-3-oxo-5α-androst-1-en-17-yl acetate]: the “inhibition of cytokine” value in assay [1] amounted to 33.5 ± 6.6%. Besides, in assay [2] (setting [3]), the “activity against T-cell proliferation (in words)” value is “inactive”.
The like results for `CC(=O)OC1C[C@@H](O)[C@H]2[C@@H]3CC[C@H]4CC(=O)C=C(C)[C@]4(C)[C@H]3CC[C@]12C` (stereo partly drawn) [Compound 6, 15β-Hydroxy-1-methyl-3-oxo-5α-androst-1-en-17-yl acetate] were, in that order, 37.8 ± 1.1% and “inactive”.
The matching figures for `CC1=CC(=O)C=C2CC[C@@H]3[C@H](CC[C@]4(C)[C@@H](O)CC[C@@H]34)[C@@]12C` [Compound 7, 17β-Hydroxy-1-methyl-3-oxoandrosta-1,4-dien]: 46.6 ± 5.2% and “inactive”.
In the case of `CC1=CC(=O)C[C@H]2CC[C@H]3[C@@H]4CC[C@H](O)[C@@]4(C)CC[C@@H]3[C@@]12C` [Compound 9, 17β-Hydroxy-1-methyl-3-oxo-5β-androst-1-en], the “activity against cytokine (TNF-α) production (in words)” value in assay [1] was “inactive”.
As for `CC1=CC(=O)C[C@H]2CC[C@@H]3[C@H](CC[C@]4(C)C(=O)CC[C@@H]34)[C@@]12C` [Compound 10, 1-Methyl-5β-androst-1-en-3,17-dione], the “inhibition of cytokine” value in assay [1] amounted to 73.2 ± 0.3%.
On the same count and under the same terms, then `CC1=CC(=O)C=C2CC[C@@H]3[C@H](C[C@@H](O)[C@]4(C)[C@@H](O)CC[C@@H]34)[C@@]12C` [Compound 11, 12β,17β-Dihydroxy-1-methyl-3-oxoandrosta-1,4-dien], with 60.1 ± 3.3%.
Turning to `C[C@H]1CC(=O)C[C@@H]2CC[C@H]3[C@@H]4CC[C@H](O)[C@@]4(C)CC[C@@H]3[C@]21C` [Compound 13, 17β-Hydroxy-1α-methyl-5α-androstan-3-one], in assay [1], the “activity against cytokine (TNF-α) production (in words)” value was “inactive”.
Regarding `CC1=CC(=O)C[C@@H]2C[C@H](O)[C@H]3[C@@H]4[C@H](O)C[C@H](O)[C@@]4(C)CC[C@@H]3[C@@]12C` [Compound 14, 7β,15β,17β-trihydroxy-1-methyl-3-oxo-5α-androst-1-en], the “inhibition of cytokine” value in assay [1] is reported as 52.9 ± 2.4%.
For the molecule `C[C@]12C=CC(=O)C=C1CC[C@@H]1[C@@H]2[C@@H](O)C[C@@]2(C)[C@H]1CC[C@]2(O)C(=O)CO` [prednisolone, reference compound], the IC50 in assay [2] worked out at 3.51 ± 0.03 µg/mL (≈ 9.74 µM).
